NPY Y2 blocker = NPY-Y2 receptor antagonists, primary screen, cell-based | 0.99% of 140,000 active | NPY-Y2 expressing cells, antagonist mode | Neuropeptide Y receptor type 2 (Homo sapiens), P49146 | inhibition, % at 2.7 µM; in the data active = inhibition above about 17%
NPY-Y1 PAM-ag = NPY-Y1 receptor potentiators or agonists, primary screen, cell-based. Neuropeptide Y receptor type 1 (Homo sapiens), P25929. NPY-Y1 expressing cells, potentiator/agonist activation. activation, % at 3.6 µM. 0.37% of 220,000 active. AID 1304, 2008; in the data active = activation above about 33%, passing the limit was not always enough;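 note: cells stimulated with NPY at EC10 then isoproterenol at EC100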
S1P4 agonist = S1P4 receptor agonists, primary screen, cell-based | 0.35% of 220,000 active | AID 1509, 2009 | activation, % at 4.98 µM | Sphingosine 1-phosphate receptor 4 (Homo sapiens), O95977 | S1P4-expressing cell line, agonist reporter assay; in the data active = activation above about 11%
Target sequence (O95977 whole entry, looked up): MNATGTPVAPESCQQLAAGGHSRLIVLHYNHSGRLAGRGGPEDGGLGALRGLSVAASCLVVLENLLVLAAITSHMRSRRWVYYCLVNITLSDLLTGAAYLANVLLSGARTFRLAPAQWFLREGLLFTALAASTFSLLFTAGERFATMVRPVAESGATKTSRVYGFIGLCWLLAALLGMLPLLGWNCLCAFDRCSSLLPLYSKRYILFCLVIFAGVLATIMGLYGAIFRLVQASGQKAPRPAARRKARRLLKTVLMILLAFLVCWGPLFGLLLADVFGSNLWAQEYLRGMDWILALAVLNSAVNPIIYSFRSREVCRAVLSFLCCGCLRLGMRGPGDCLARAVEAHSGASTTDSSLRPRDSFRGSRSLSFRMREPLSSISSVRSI
NPY2 pot ag = NPY-Y2 potentiators or agonists, primary screen, cell-based | cells expressing NPY-Y2, potentiator/agonist read-out | activation, % at 3.6 µM | 0.45% of 220,000 active | AID 1359, 2008 | Neuropeptide Y receptor type 2 (Homo sapiens), P49146; in the data active = activation above about 27%;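 note: cells stimulated with NPY near EC25 plus isoproterenol at EC100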
NPY-Y1 antag = NPY-Y1 receptor antagonists, primary screen, cell-based. inhibition, % at 3.6 µM. HEK293-CNG Y1 cells, membrane potential fluorescence; NPY at EC95, then isoproterenol. AID 1040, 2008. 1% of 200,000 active;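 active = inhibition above the campaign mean inhibition of all tested compounds plus 3 SD, cut at about 20% in these data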
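Assay system: HEK293 cells with Y1 receptor plus CNG channel | Probe or stimulus: NPY (25 nM), isoproterenol (1 µM), Ro 20-1724 (25 µM) | Timing: Compound incubation 1 h at room temperature, readout 45 min post-stimulation | Measured by: Membrane-potential fluorescent dye readout | Benchmarks: High control isoproterenol alone, low control NPY with isoproterenol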
S1P4 antag = S1P4 receptor antagonists, primary screen, cell-based; AID 1510, 2009; Sphingosine 1-phosphate receptor 4 (Homo sapiens), O95977; S1P4-expressing cells, antagonist mode, reporter read-out; inhibition, % at 4.98 µM; 0.26% of 220,000 active; in the data active = inhibition above about 29%
NPY1 antag ctr = NPY-Y1 receptor antagonists, selectivity check, counter-screen for NPY-Y2 antagonist project, cell-based; shares compounds with NPY Y2 blocker; cell-based NPY-Y1 antagonism counterscreen; inhibition, % at 3.6 µM; 19% of 710 active; AID 1256, 2008; in the data active = inhibition above about 20%;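 note: cells challenged with NPY then isoproterenol with cAMP sensed through a CNG channel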
NPY2 antag conf = NPY-Y2 receptor antagonists, retest of hits, confirmation, HEK293-CNG cells, membrane potential fluorescence, triplicate; shares compounds with NPY Y2 blocker; HEK293 NPY-Y2 CNG channel; inhibition, % at 2.8 µM; 32% of 710 active;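 active = mean inhibition of triplicate wells above the hit cutoff set in the primary screen, cut at about 17% in these data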
Large screens that a line does not name were inactive (follow-up assays come after a bar, where shown). Only some compounds are listed: those with a hit (about 2.4% of all), similar ones and a draw of the others.

Cn1c2ccccc2c(=O)c2c(=O)n(-c3ccccc3)c(-c3ccc(C(C)(C)C)cc3)nc21	none (no result: NPY Y2 blocker, NPY-Y1 antag)
CCCC(c1nnnn1C(C)(C)CC)N1CCN(C2CCCC2)CC1 (configuration not stated)	NPY Y2 blocker 25 | NPY1 antag ctr inactive | NPY2 antag conf inactive
CCOc1cc(C(=O)NC(=S)Nc2ccc(Cl)c(C(=O)O)c2)cc(OCC)c1OCC	none (no result: NPY Y2 blocker, NPY-Y1 antag)
CN(C)c1ccc(N=Nc2ccccc2C(=O)OCC(=O)N(C)c2ccccc2)cc1	none
CC(=O)N1CCN(C(=O)COc2ccccc2C(=O)Nc2ccccc2)CC1	none (no result: NPY Y2 blocker)
Fc1ccccc1CSc1nnc(-c2cccnc2)o1	none (no result: NPY Y2 blocker)
O=c1c2ccccc2cnn1Cc1n[nH]c(=S)n1-c1ccc(Cl)cc1	NPY Y2 blocker 28 | NPY1 antag ctr inactive | NPY2 antag conf inactive
CC(C)(C)NC(=O)C(c1ccc(F)cc1)N(Cc1ccccc1Cl)C(=O)c1ccn[nH]1 (configuration not stated)	none (no result: NPY Y2 blocker)
CC(C)c1ccc(/C=C/C(=O)NC(=S)Nc2ccc(CN3CCOCC3)cc2)cc1	NPY Y2 blocker 21 | NPY1 antag ctr 25 | NPY2 antag conf 72
Cc1nc2ccccc2c(=O)n1NC(=O)/C=C/c1ccc(Br)cc1	NPY Y2 blocker 18 | NPY1 antag ctr inactive | NPY2 antag conf inactive
COCCn1cnnc1SCC(=O)Nc1cc(OC)c([N+](=O)[O-])cc1C	none (no result: NPY Y2 blocker)
O=C(COC(=O)c1ccc(O)cc1)Nc1ccccc1-c1ccccc1	none
O=C(Nc1ccccn1)c1sc2cccc(F)c2c1Cl	none (no result: NPY Y2 blocker)
Cc1ccc(OCC(=O)NC(=S)Nc2cccc(NC(=O)c3ccccc3)c2)cc1	NPY Y2 blocker 37 | NPY1 antag ctr inactive | NPY2 antag conf inactive
O=C(CSc1nnc2c(n1)[nH]c1ccc(S(=O)(=O)N3CCOCC3)cc12)Nc1ccc(F)c(F)c1	none (no result: NPY Y2 blocker)
CCOC(=O)Cc1csc(SCC(=O)Nc2cc(Cl)ccc2Oc2ccccc2)n1	NPY Y2 blocker 19 | NPY1 antag ctr inactive | NPY2 antag conf inactive
O=C(NCCNS(=O)(=O)c1ccc(Cl)cc1)c1cc(OCC(F)(F)F)ccc1OCC(F)(F)F	NPY Y2 blocker 38.1 | NPY1 antag ctr inactive | NPY2 antag conf inactive
Cc1ccc(NC(=O)COC(=O)CC2CCCC2)cc1Cl	none (no result: NPY Y2 blocker)
CCOC(=O)Cn1nc(-c2ccccc2)c2cnc3ccc(C)cc3c21	NPY Y2 blocker 24 | NPY1 antag ctr 24 | NPY2 antag conf 19
Clc1ccc(OCCn2c(-c3ccco3)nc3ccccc32)cc1	NPY Y2 blocker 30.7 | NPY1 antag ctr 32.3 | NPY2 antag conf inactive
C=C(C)C1CC=C(C)/C(=N/NC(=O)c2ccoc2C)C1 (configuration not stated)	none
O=C(COC(=O)c1cccc(Cl)c1)Nc1cc(Cl)ccc1Oc1ccccc1	NPY Y2 blocker 19 | NPY1 antag ctr inactive | NPY2 antag conf inactive
CN(C)/C=N/N(C)c1ncccc1[N+](=O)[O-]	none (no result: NPY Y2 blocker, NPY-Y1 antag)
C#CCn1c(=NC(=O)CN2C(=O)CCC2=O)sc2cccc(OC)c21	none (no result: NPY Y2 blocker, NPY-Y1 antag)
CCCOC(=O)COC(=O)c1ccccc1NC(=O)c1ccccc1	NPY Y2 blocker 23 | NPY1 antag ctr inactive | NPY2 antag conf inactive
CCOC(=O)CC(NC(=O)C1c2ccccc2Oc2ccccc21)c1ccccc1Cl (configuration not stated)	NPY Y2 blocker 18 | NPY1 antag ctr inactive | NPY2 antag conf inactive
CC(=O)Nc1cc(NC(C)=O)c(N=Nc2ccccc2)cc1C	none (no result: NPY Y2 blocker, NPY-Y1 antag)
Cc1cc(C(=O)CN2CCCCC2)c(C)n1-c1ccc(F)cc1	none
CCOC(=O)/C(N=Nc1ccc(Cl)cc1)=C(/O)c1ccc([N+](=O)[O-])cc1	NPY Y2 blocker 17.3 | NPY1 antag ctr inactive | NPY2 antag conf inactive
c1ccc(-n2nnnc2Cc2nnnn2-c2ccccc2)cc1	none (no result: NPY Y2 blocker)
CS(=O)(=O)N(CCc1ccccc1)CC(=O)N1CCN(Cc2ccc3c(c2)OCO3)CC1	none
Cc1cc(N2CCC(C)CC2)nc(NCc2ccccc2)n1	NPY Y2 blocker 17 | NPY1 antag ctr 33 | NPY2 antag conf 33
CCN(CC)c1nc2cc(OC)ccc2cc1C#N	NPY Y2 blocker 23 | NPY1 antag ctr inactive | NPY2 antag conf inactive
COc1cccc(-c2nc(CS(=O)(=O)CC(=O)NCc3ccccc3OC)c(C)o2)c1	NPY Y2 blocker 22.2 | NPY1 antag ctr inactive | NPY2 antag conf inactive
COCCNC(=O)COc1cccc2c1OC(C)(C)C2	none (no result: NPY Y2 blocker)
COC(=O)c1c(NC(=O)CN2CCC(C(N)=O)CC2)c2c(C)cccc2n1C	none
Cc1ccc2nc3c(c(Nc4ccc5c(c4)OCCO5)c2c1)CCC3	NPY Y2 blocker 22.0 | NPY1 antag ctr inactive | NPY2 antag conf inactive
COc1ccc(NC(=O)COC(=O)c2c3c(nc4ccccc24)CCCC3)cc1	NPY Y2 blocker 21 | NPY1 antag ctr inactive | NPY2 antag conf inactive
COc1ccccc1NC(=O)c1ccc(-c2ccc(Br)cc2)o1	NPY Y2 blocker 21 | NPY1 antag ctr 21 | NPY2 antag conf 43
CC(C)NCC(O)COCCOc1ccc(C(C)(C)C)cc1 (configuration not stated)	NPY Y2 blocker 24 | NPY1 antag ctr inactive | NPY2 antag conf inactive
Cc1nc(CSc2n[nH]c(=O)n2-c2cccc(F)c2)cs1	none (no result: NPY Y2 blocker, NPY-Y1 antag)
O=C(NC1CCCCCC1)c1ccc(S(=O)(=O)NCc2ccco2)cc1	NPY Y2 blocker 20.5 | NPY1 antag ctr inactive | NPY2 antag conf inactive
O=C(COC(=O)/C=C/c1cccc(Cl)c1)Nc1ccccc1-c1ccccc1	NPY Y2 blocker 19 | NPY1 antag ctr 21 | NPY2 antag conf 30
CCOC(=O)C1(Cc2ccc(OC)cc2)CCN(C(=O)[C@@H]2CCCN2C(C)=O)CC1	none (no result: NPY Y2 blocker, NPY-Y1 antag)
CCc1nnc(NC(=O)CSc2nc3cc(OC)c(OC)cc3cc2C)s1	none (no result: NPY Y2 blocker)
C#CCn1c(=NC(=O)c2cccs2)sc2cccc(OC)c21	NPY Y2 blocker 23 | NPY1 antag ctr inactive | NPY2 antag conf inactive
